According to ChEMBL document CHEMBL1130336, “Polyanion inhibitors of human immunodeficiency virus and other viruses. 6. Micelle-like anti-HIV polyanionic compounds based on a carbohydrate core” (J Med Chem, 1997):

What was measured:
[1] = tested on: CEM-4; experiment: Concentration required to reduce the viability of uninfected CEM-4 cells by 50%; type: functional; conditions: Homo sapiens
How it was run: (§1)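 Cytotoxicity in uninfected CEM-4 or MT-4 cells, measured as inhibition of cell growth. The value is the concentration that lowers viability by 50%.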

[2] = tested on: CEM-4; experiment: Inhibitory concentration required to inhibit HIV-induced cytopathicity in CEM-4 cells by 50%; type: functional, cell-based; conditions: Homo sapiens
How it was run: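 CEM-4 cells infected with HIV-1 (strain HTLV-III_B/LAI). The end point is 50% inhibition of HIV-induced cytopathicity.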

[3] = tested on: E6SM; experiment: Concentration required to cause a microscopically detectable alteration of normal E6SM cell morphology; type: functional, cell-based; conditions: Homo sapiens, read-out: IC50
How it was run: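 Minimum cytotoxic concentration, read microscopically as the level that causes a detectable alteration of normal cell morphology.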

[4] = tested on: E6SM; experiment: Concentration required to reduce herpes simplex virus-1TK( B2006) inducted cytopathicity by 50% (E6SM cells); type: functional, cell-based; conditions: Homo sapiens
How it was run: (§2)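 Virus was added in the presence of compound, and the cells were incubated until cytopathic effect was scored. The value is the concentration that reduces virus-induced CPE by 50%.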

[5] = tested on: E6SM; experiment: Concentration required to reduce herpes simplex virus-1TK (F) inducted cytopathicity by 50% (E6SM cells); type: functional, cell-based; conditions: Homo sapiens; how it was run: as §2
[6] = tested on: E6SM; experiment: Concentration required to reduce herpes simplex virus-1TK (KOS) inducted cytopathicity by 50% (E6SM cells); type: functional, cell-based; conditions: Homo sapiens; how it was run: as §2
[7] = tested on: E6SM; experiment: Concentration required to reduce herpes simplex virus-1TK (McIntyre) inducted cytopathicity by 50% (E6SM cells); type: functional, cell-based; conditions: Homo sapiens; how it was run: as §2
[8] = tested on: E6SM; experiment: Concentration required to reduce herpes simplex virus-1TK (VMW1837) inducted cytopathicity by 50% (E6SM cells); type: functional, cell-based; conditions: Homo sapiens; how it was run: as §2
[9] = tested on: E6SM; experiment: Concentration required to reduce herpes simplex virus-2(196) inducted cytopathicity by 50% (E6SM cells); type: functional, cell-based; conditions: Homo sapiens; how it was run: as §2
[10] = tested on: E6SM; experiment: Concentration required to reduce herpes simplex virus-2(G) inducted cytopathicity by 50% (E6SM cells); type: functional, cell-based; conditions: Homo sapiens; how it was run: as §2
[11] = tested on: Vaccinia virus; experiment: Concentration required to reduce vaccinia virus-inducted cytopathicity by 50% (E6SM cells); type: functional, organism-based, Orthopoxvirus vaccinia
[12] = tested on: Human immunodeficiency virus 1; experiment: Concentration required to inhibit by 50% human immunodeficiency virus-1 induced syncytium formation upon coculturing persistently HIV-infected HUT-78 cells with MOLT-4 cells; type: functional, organism-based; conditions: Human immunodeficiency virus 1, MOLT-4
How it was run: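 MOLT-4 (clone 8) cells at 1 × 10^6 cells/mL, cocultured with an equal number of persistently infected HUT-78/HIV-1 or HUT-78/HIV-2 cells across a range of compound concentrations. Giant cells were counted under the microscope after 24 h of cocultivation. The value is the concentration giving 50% inhibition of syncytium formation.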

[13] = tested on: HEL; experiment: Concentration required to inhibit HEL cell growth by 50%; type: functional, cell-based; conditions: Homo sapiens
[14] = tested on: HEL; experiment: Concentration required to reduce human cytomegalo virus(AD-169) inducted cytopathicity by 50% (HEL cells); type: functional, cell-based; how it was run: as §2
[15] = tested on: HEL; experiment: Concentration required to reduce human cytomegalo virus(Davis) inducted cytopathicity by 50% (HEL cells); type: functional, cell-based; how it was run: as §2
[16] = tested on: HeLa; experiment: Concentration required to cause a microscopically detectable alteration of normal Hela cell morphology; type: functional, cell-based; conditions: Homo sapiens
[17] = tested on: HeLa; experiment: Concentration required to reduce Coxsackie virus-inducted cytopathicity by 50% (HeLa cells); type: functional, cell-based; conditions: Homo sapiens
[18] = tested on: HeLa; experiment: Concentration required to reduce polio-1 virus-inducted cytopathicity by 50% (HeLa cells); type: functional, cell-based; conditions: Homo sapiens
[19] = tested on: HeLa; experiment: Concentration required to reduce vesicular stomatitis virus-inducted cytopathicity by 50% (HeLa cells); type: functional, cell-based; conditions: Homo sapiens
[20] = tested on: MT4; experiment: Concentration required to reduce the viability of uninfected MT-4 cells by 50%; type: functional; conditions: Homo sapiens; how it was run: as §1
[21] = tested on: MT4; experiment: Concentration required to inhibit human immunodeficiency virus-2 induced cytopathicity in MT-4 cells by 50%; type: functional, cell-based
How it was run: (§3)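 MT-4 cells infected with HIV-1 (strain HTLV-III_B/LAI) or HIV-2 (strain LAV_ROD). The end point is 50% inhibition of virus-induced cytopathicity.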

[22] = tested on: Vero; experiment: Concentration required to cause a microscopically detectable alteration of normal Vero cell morphology; type: functional, cell-based; conditions: Chlorocebus sabaeus
[23] = tested on: Vero; experiment: Concentration required to reduce Coxsackie virus-inducted cytopathicity by 50% (Vero cells); type: functional, cell-based; conditions: Chlorocebus sabaeus
[24] = tested on: Vero; experiment: Concentration required to reduce Junin virus-inducted cytopathicity by 50% (Vero cells); type: functional, cell-based; conditions: Chlorocebus sabaeus
[25] = tested on: Vero; experiment: Concentration required to reduce forest virus-inducted cytopathicity by 50% (Vero cells); type: functional, cell-based; conditions: Chlorocebus sabaeus
[26] = tested on: Vero; experiment: Concentration required to reduce Tacaribe virus-inducted cytopathicity by 50% (Vero cells); type: functional, cell-based; conditions: Chlorocebus sabaeus
[27] = tested on: Vero; experiment: Concentration required to reduce parainfluenza-3 virus-inducted cytopathicity by 50% (Vero cells); type: functional, cell-based; conditions: Chlorocebus sabaeus
[28] = tested on: Vero; experiment: Concentration required to reduce reovirus-1 inducted cytopathicity by 50% (Vero cells); type: functional, cell-based; conditions: Chlorocebus sabaeus
[29] = tested on: Vero; experiment: Concentration required to reduce sindbis virus-inducted cytopathicity by 50% (Vero cells); type: functional, cell-based; conditions: Chlorocebus sabaeus
[30] = tested on: MT4; experiment: Concentration required to inhibit human immunodeficiency virus-1 induced cytopathicity in MT-4 cells by 50%; type: functional, cell-based; how it was run: as §3
[31] = tested on: E6SM; experiment: Concentration required to reduce herpes simplex virus-2(Lyons) inducted cytopathicity by 50% (E6SM cells); type: functional, cell-based; conditions: Homo sapiens; how it was run: as §2
[32] = tested on: Human immunodeficiency virus 2; experiment: Concentration required to inhibit by 50% human immunodeficiency virus-2 induced syncytium formation upon coculturing persistently HIV-infected HUT-78 cells with MOLT-4 cells; conditions: HUT-78, MOLT-4

SMILES	CC50 [1] [µM]	IC50 [2] [µM]	minimum cytotoxic concentration [3] [µM]	IC50 [4] [µM]	IC50 [5] [µM]	IC50 [6] [µM]	IC50 [7] [µM]	IC50 [8] [µM]	IC50 [9] [µM]	IC50 [10] [µM]	IC50 [12] [µM]	IC50 [13] [µM]	IC50 [14] [µM]	IC50 [15] [µM]	IC50 [16] [µM]	IC50 [17] [µM]	IC50 [18] [µM]	IC50 [19] [µM]	CC50 [20] [µM]	IC50 [21] [µM]	further results
O=S(=O)(O)CCSCCCOC[C@H]1O[C@@](COCCCSCCS(=O)(=O)O)(O[C@H]2O[C@H](COCCCSCCS(=O)(=O)O)[C@@H](OCCCSCCS(=O)(=O)O)[C@H](OCCCSCCS(=O)(=O)O)[C@H]2OCCCSCCS(=O)(=O)O)[C@@H](OCCCSCCS(=O)(=O)O)[C@@H]1OCCCSCCS(=O)(=O)O	> 50.6	> 50.6	> 203	> 203	> 101	> 101	> 101	> 101	> 101	> 101	> 127	> 25	> 25	> 25	> 101	> 51	> 51	> 51	> 127	> 127	IC50 ([11]; Orthopoxvirus vaccinia, E6SM): > 101 µM; IC50 [22]: > 101 µM; IC50 [23]: > 101 µM; IC50 [24]: > 25 µM; IC50 [25]: > 101 µM; IC50 [26]: > 25 µM; IC50 [27]: > 101 µM; IC50 [28]: > 101 µM; IC50 [29]: > 101 µM; IC50 [30]: > 127 µM; IC50 [31]: > 101 µM; IC50 [32]: > 127 µM
O=C(O)CC(SCCCOC[C@H]1O[C@@](COCCCSC(CC(=O)O)C(=O)O)(O[C@H]2O[C@H](COCCCSC(CC(=O)O)C(=O)O)[C@@H](OCCCSC(CC(=O)O)C(=O)O)[C@H](OCCCSC(CC(=O)O)C(=O)O)[C@H]2OCCCSC(CC(=O)O)C(=O)O)[C@@H](OCCCSC(CC(=O)O)C(=O)O)[C@@H]1OCCCSC(CC(=O)O)C(=O)O)C(=O)O (stereo not given in full)	> 45.1	3.02	> 181	> 181	> 181	> 181	> 181	> 181	> 181	> 181	22.6	> 22	> 22	> 22	> 90	> 90	> 90	> 90	> 113	2.89	IC50 ([11]; Orthopoxvirus vaccinia, E6SM): > 181 µM; IC50 [22]: > 90 µM; IC50 [23]: > 90 µM; IC50 [24]: > 22 µM; IC50 [25]: > 90 µM; IC50 [26]: > 22 µM; IC50 [27]: > 90 µM; IC50 [28]: > 90 µM; IC50 [29]: > 90 µM; IC50 [30]: 0.18 µM; IC50 [31]: > 135 µM; IC50 [32]: 22.6 µM
O=S(=O)(O)CCSCCCOC[C@H]1O[C@@H](OCCCSCCS(=O)(=O)O)[C@H](OCCCSCCS(=O)(=O)O)[C@@H](OCCCSCCS(=O)(=O)O)[C@@H]1OCCCSCCS(=O)(=O)O	> 83.3	> 83.3	> 333	> 333	> 333	> 333	> 333	> 333	> 333	> 333	> 208	> 42	> 42	> 333	> 167	> 167	> 167	> 167	> 208	> 208	IC50 ([11]; e6sm): > 167 µM; IC50 [22]: > 167 µM; IC50 [23]: > 167 µM; IC50 [24]: > 42 µM; IC50 [25]: > 167 µM; IC50 [26]: > 42 µM; IC50 [27]: > 167 µM; IC50 [28]: > 167 µM; IC50 [29]: > 167 µM; IC50 [31]: > 42 µM; IC50 [32]: > 208 µM
